Experimental data reported in paper PMC3582785 (Arthritis and rheumatism, 2013).

Tested on: SE-expressing peptides and tetrameric proteins
Assay: SPR binding of CRT variants
Details: citrullinated CRT compared to non-citrullinated CRT
In short: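 Native, PAD-citrullinated or Arg→Ala mouse CRT was immobilised at 3000 RU. Analytes were 15mer SE-positive or SE-negative control peptides at 330 μM, and HLA-DR tetramers (SE-positive or SE-negative) at 250 nM.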

B1: Cit-CRT: recombinant mouse CRT citrullinated in vitro with PAD from rabbit skeleton muscle (protein, UniProt P14211 18-416, looked up)
Calreticulin: DPAIYFKEQFLDGDAWTNRWVESKHKSDFGKFVLSSGKFYGDLEKDKGLQTSQDARFYALSAKFEPFSNKGQTLVVQFTVKHEQNIDCGGGYVKLFPSGLDQKDMHGDSEYNIMFGPDICGPGTKKVHVIFNYKGKNVLINKDIRCKDDEFTHLYTLIVRPDNTYEVKIDNSQVESGSLEDDWDFLPPKKIKDPDAAKPEDWDERAKIDDPTDSKPEDWDKPEHIPDPDAKKPEDWDEEMDGEWEPPVIQNPEYKGEWKPRQIDNPDYKGTWIHPEIDNPEYSPDANIYAYDSFAVLGLDLWQVKSGTIFDNFLITNDEAYAEEFGNETWGVTKAAEKQMKDKQDEEQRLKEEEEDKKRKEEEEAEDKEDDDDRDEDEDEEDEKEEDEEESPGQAKDEL
modifications: citrullinated
  interaction with the SE ligand (in words): higher affinity for the SE ligand
